Measurements: PMC8114186 (ChemMedChem, 2020)
Like-named read-outs stand apart in the source and are kept apart here. Marks after values point to notes of the source that are not given here. Blank lines part the entries; values can stand above or below the compound they belong to.

Columns and labels:
[1] = test system: E. coli UTI89 expressing NDM-1; format: cell-based
[2] = test system: E. coli MG1655 expressing NDM-1; format: cell-based
NDM-1 = NDM-1 (Klebsiella pneumoniae, UniProt C7C422); experiment: In vitro inhibition of NDM-1-catalyzed turnover of nitrocefin; format: biochemical
Outline: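 Purified NDM-1 enzyme, identity and purity confirmed by ESI-MS. Test compound serially diluted in 50 mM HEPES, pH 7.2, and preincubated with 1 nM NDM-1 for 10 min at rt. Nitrocefin (20 µM) then added; absorbance at 492 nm followed over 30 min at rt. Slopes normalized to each compound's maximum slope, plotted against log concentration; IC50 and confidence intervals from curve fit.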

[3] = E. coli MG1655, 100 μM compound

NDM-1, sequence (C7C422 29-270, looked up, species assumed): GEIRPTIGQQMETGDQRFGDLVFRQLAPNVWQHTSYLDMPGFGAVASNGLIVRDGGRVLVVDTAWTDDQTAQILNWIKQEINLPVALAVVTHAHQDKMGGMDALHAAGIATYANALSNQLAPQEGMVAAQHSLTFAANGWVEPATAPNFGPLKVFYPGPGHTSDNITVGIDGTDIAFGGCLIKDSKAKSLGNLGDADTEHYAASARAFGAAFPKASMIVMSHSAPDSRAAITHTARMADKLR

Compound: O=C(O)c1cccc2oc(-c3c(O)ccc4ccccc34)nc12 [Compound 7, 2-(2-hydroxynaphthalen-1-yl)benzoxazole-4-carboxylic acid]
Restoration of meropenem susceptibility ([1]; E. coli UTI89, 100 μM compound): failed to restore meropenem susceptibility
Meropenem MIC ([1]; E. coli UTI89, meropenem + 100 μM compound): 64 µg/mL
Restoration of meropenem susceptibility [2, 3]: failed to restore meropenem susceptibility
Meropenem MIC ([2]; E. coli MG1655, meropenem + 100 μM compound): 64 µg/mL
IC50 (NDM-1): 8.5 µM

Compound: O=C(O)c1cccc2oc(-c3ccc4ccccc4c3O)nc12 [Compound 5, 2-(1-hydroxynaphthalen-2-yl)benzoxazole-4-carboxylic acid]
Decrease of the MIC of meropenem ([1]; E. coli UTI89, 100 μM compound): at least 16 fold
Decrease of the MIC of meropenem [2, 3]: at least 16 fold
IC50 (NDM-1): 0.74 µM

Compound: O=C(O)c1cccc2oc(-c3ccc4cc(OCc5ccccc5)ccc4c3O)nc12 [Compound 9, 2-(6-benzyloxy-1-hydroxynaphthalen-2-yl)benzoxazole-4-carboxylic acid]
Reduction of the MIC of meropenem ([1]; E. coli UTI89, 25 μM compound): at least 4 fold
Decrease of the MIC of meropenem ([1]; E. coli UTI89, 100 μM compound): at least 16 fold
Antibacterial activity of compound on its own ([1]; E. coli UTI89, 200 μM, no meropenem): did not show any antibacterial activity
Meropenem MIC ([1]; E. coli UTI89, meropenem + 25 μM compound): 4–8^[a] μg/mL
Meropenem MIC ([1]; E. coli UTI89, meropenem + 50 μM compound): ≤0.5 µg/mL
Meropenem MIC ([1]; E. coli UTI89, meropenem + 200 μM compound): ≤0.5 µg/mL
Reduction of the MIC of meropenem ([2]; E. coli MG1655, 25 μM compound): at least 4 fold
Decrease of the MIC of meropenem [2, 3]: at least 16 fold
Antibacterial activity of compound on its own ([2]; E. coli MG1655, 200 μM, no meropenem): did not show any antibacterial activity
Meropenem MIC ([2]; E. coli MG1655, meropenem + 25 μM compound): 16 µg/mL
Meropenem MIC ([2]; E. coli MG1655, meropenem + 50 μM compound): 1–4^[a] μg/mL
Meropenem MIC ([2]; E. coli MG1655, meropenem + 200 μM compound): ≤0.5 µg/mL

IC50 (NDM-1): > 40 µM
Inhibitory activity against NDM-1 (in words) (NDM-1): lack of inhibitory activity
Compound: O=C(O)c1cccc2oc(-c3ccc4c(OCc5ccccc5)cccc4c3O)nc12 [Compound 10, 2-(5-benzyloxy-1-hydroxynaphthalen-2-yl)benzoxazole-4-carboxylic acid]

Compound: C[C@@H](O)[C@H]1C(=O)N2C(C(=O)O)=C(S[C@@H]3CN[C@H](C(=O)N(C)C)C3)[C@H](C)[C@H]12 [Meropenem, reference compound]
Meropenem MIC ([1]; E. coli UTI89, meropenem alone): >64 µg/mL
MIC ([1]; Escherichia coli, read-out: Meropenem MIC, E. coli UTI89, meropenem alone): ≥ 64 µg/mL
Meropenem MIC ([2]; E. coli MG1655, meropenem alone): 64 µg/mL

IC50 (NDM-1): 9.8 µM
Compound: O=C(O)c1cccc2oc(-c3cc4ccccc4cc3O)nc12 [Compound 6, 2-(3-hydroxynaphthalen-2-yl)benzoxazole-4-carboxylic acid]

Compound: O=C(O)c1cccc2oc(-c3ccc4ccc(OCc5ccccc5)cc4c3O)nc12 [Compound 8, 2-(7-benzyloxy-1-hydroxynaphthalen-2-yl)benzoxazole-4-carboxylic acid]
Decrease of the MIC of meropenem ([1]; E. coli UTI89, 100 μM compound): at least 16 fold
Decrease of the MIC of meropenem [2, 3]: at least 16 fold
IC50 (NDM-1): 2.3 µM
